Source: paper PMC10442107 (Hepatology (Baltimore, Md.), 2023)
Like-named read-outs stand apart in the source and are kept apart here.

Key:
[1] = Oral pharmacokinetic profile of A3907 and A3309 in BDL mice; type: in vivo, mouse
Summary of the method: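 Adult male C57BL/6 mice with bile duct ligation received the test compound or a gut-restricted ASBT inhibitor by mouth at 3 or 10 mg/kg once daily for 7 days. Plasma exposure was profiled and set against normal wild-type mice dosed under the same conditions.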

ileal ASBT = biological target: T1, ileal ASBT (Mus musculus, UniProt P70172); assay: Pharmacodynamic study in normal wild-type C57BL/6N mice; type: in vivo
T1 sequence (P70172 1-348): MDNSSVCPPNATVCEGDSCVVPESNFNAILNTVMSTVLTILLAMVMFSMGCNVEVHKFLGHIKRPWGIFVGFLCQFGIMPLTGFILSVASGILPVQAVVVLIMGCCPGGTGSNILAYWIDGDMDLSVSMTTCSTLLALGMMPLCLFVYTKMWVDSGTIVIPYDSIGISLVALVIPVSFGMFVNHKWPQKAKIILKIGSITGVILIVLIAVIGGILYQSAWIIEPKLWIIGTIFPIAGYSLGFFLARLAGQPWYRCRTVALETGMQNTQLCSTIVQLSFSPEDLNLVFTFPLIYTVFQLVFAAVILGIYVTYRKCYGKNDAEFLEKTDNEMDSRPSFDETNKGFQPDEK
Summary of the method: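 Adult C57BL/6N mice (13–14 weeks) were gavaged daily for 8 days with the test compound at 3 or 10 mg/kg/d or with vehicle (0.5% CMC + 0.1% Tween 80). Feces were collected between days 6 and 7 and urine 2 h after the day-8 terminal dose. Total bile acids were measured with commercial kits and compared with vehicle by 1-way ANOVA with Dunnett post hoc test.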

BDL mice = assay: Bile duct ligation; type: in vivo, mouse; conditions: 3 mg/kg/d
Summary of the method: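 Male mice on a C57BL/6J background, age-matched, underwent bile duct ligation. Oral gavage dosing started 3 days after surgery and continued once daily for 11 days, with the comparator ASBT inhibitor at 3 mg/kg. Blood for serum biochemistry was taken by cardiac puncture at sacrifice. RNAseq was run on RNA from terminal liver samples (15 mg fresh tissue).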

[2] = compared with levels in BDL mice of the current study; cited from earlier work
Mdr2 −/− mice = conditions: cited from earlier work
[3] = pediatric, cited from earlier work
[4] = 11 days, A3907 vs A3309 comparison
[5] = progressive familial intrahepatic cholestasis

CCCCC1(CCCC)CN(c2ccccc2)c2cc(SC)c(OCC(=O)N[C@@H](C(=O)NCC(=O)O)c3ccccc3)cc2S(=O)(=O)C1 [A3309]
serum levels compared with A3907 ([1]; BDL mice, 3 or 10 mg/kg oral daily): significantly lower than A3907 | plasma exposure in BDL mice relative to normal WT mice ([1]; same experimental conditions, WT data not shown): ~ 6 fold | urine BA levels (ileal ASBT; normal mice, oral 3 and 10 mg/kg/d, 2 hours after dose on day 8): did not change | fecal BA levels (ileal ASBT; normal nonfasted mice, oral 3 and 10 mg/kg/d once daily for 7 days, vs vehicle): significant elevation of fecal BA levels | serum and biliary BAs levels (BDL mice; [4]): attenuated BA levels in a nonsignificant fashion | urinary BA excretion (BDL mice; [4]): induced urinary BA excretion to some extent | number of dysregulated hepatic genes normalized (BDL mice; liver RNAseq, of 5790 DEGs vs sham): 15 | systemic exposure in humans at the therapeutically relevant dose [2]: several-fold lower than levels demonstrating signs of efficacy in BDL mice

CCCCC1(CCCC)CN(c2ccccc2)c2cc(SC)c(OCC(=O)N[C@@H](C(=O)N[C@@H](CC)C(=O)O)c3ccc(O)cc3)cc2S(=O)(=O)N1 [A4250, odevixibat]
BA levels in serum and bile (Mdr2 −/− mice): reduced | cholestatic liver disease (Mdr2 −/− mice): improved | BA load [3, 5]: reduced | pruritus [3, 5]: decreased

CCCCC1(CCCC)CS(=O)(=O)c2ccc(N(C)C)cc2[C@@H](c2ccc(OCCCC[N+]34CCN(CC3)CC4)cc2)[C@H]1O [SC-435]
BA levels in serum and bile (Mdr2 −/− mice): reduced | cholestatic liver disease (Mdr2 −/− mice): improved

CCCCC1(CCCC)CS(=O)(=O)c2ccc(N(C)C)cc2[C@@H](c2ccc(OCc3ccc(C[N+]45CCN(CC4)CC5)cc3)cc2)[C@H]1O [maralixibat]
BA load ([3]; Alagille syndrome): reduced | pruritus ([3]; Alagille syndrome): decreased
